In the EternaBench riboswitch data:

Tested on: MS2 coat protein
Experiment: apparent Kd, MS2 coat protein; higher = weaker binding; RNA-MaP array; FMN 200 µM where present
Procedure, shortened: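 The apparent Kd is reported as the median of filtered per-cluster binding-curve fits. To get these curves, designs transcribed by stalled E. coli RNA polymerase on Illumina sequencing-chip clusters were titrated with SNAP-549-labelled MS2 coat protein from 0.7 or 1.5 nM, doubling to 3 µM. Titrations were run without and then with constant ligand in 100 mM Tris-HCl pH 7.5, 80 mM KCl, 4 mM MgCl2, BSA, DTT, yeast tRNA and Tween-20, and green signal was normalised to red-channel RNA signal and control-cluster median Fmax.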

[1] = designed as: ON switch for flavin mononucleotide, no ligand
[2] = ligand present: flavin mononucleotide, designed as: ON switch for flavin mononucleotide
[3] = designed as: OFF switch for flavin mononucleotide, no ligand
[4] = ligand present: flavin mononucleotide, designed as: OFF switch for flavin mononucleotide

Row | Sequence | apparent Kd [1] [nM] | apparent Kd [2] [nM] | apparent Kd [3] [nM] | apparent Kd [4] [nM]
1 | CCGAUUAGCACAGGAUAUGGGAACUCGUAAUUCCCAGAAGGGUGAGCCAAUACAUGAGGAUCACCCAUGUGCGGUAGGUCGGGA | 40.5 | 51 |  | 
2 | CCGCCAUAAGUCAGGAUAUUCUUUAAGUUGUUGGAGAAGAAGGGACAUGAGGAUCACCCAUGUAAUAGGCCUCA |  |  | 842 | 598
3 | CCGCUGUGAGGAUAUUAGUAGUAGUCAGAAUAGACUAUUACUGAGAAGGCACAUGAGGAUCACCCAUGUGGCGG |  |  | 22.4 | 31.7
4 | CCGGAAACGGGUAGCCUGACAUGAGGAUCACCCAUGUGAUCAGAGGAUAUGGAUCCUAAUUGGAUCCAGAAGGCUGUUGGCUAC | 73.4 | 27.5 |  | 
5 | CCGGAAGUACAGGAUAUAGGAGUCGAUAGACUCCUAGAAGGGUAUACAUGAGGAUCACCCAUGUGUCCUACCGG |  |  | 29.6 | 33.4
6 | CCGGCUGCUGUGAGGAUAUGCCUGUGGGUGCGCGGGCAGAAGGCACAUGAGGAUCACCCAUGUCCUGCGGUCCC |  |  | 25.7 | 50.6
7 | CCGGCUUACUAGGAUAUAGGAGUCGAUAGACACCUAGAAGGAGUAACAUGAGGAUCACCCAUGUGUCCUACCGG |  |  | 22.1 | 86
8 | CCGGCUUAGGAGGAUAUGGGAGUCGAUAGACACCCAGAAGGCCUAACAUGAGGAUCACCCAUGUGUCCUACCGG |  |  | 23.4 | 109
9 | CCGGGACAUGAGGAUCACCCAUGUUUCGUUUGUAGUAAAACACAGGAUAUGAUGAAACAGGUUUCUCAGAAGGGUGUUCCGAAA | 81.3 | 55.3 |  | 
10 | CCGGUGGCGCUAGUGGUGACUGCACAGGAUAUAGCGCUCACAUGAGGAUCACCCAUGUAAGGACGCUAGAAGGGUGAAAGUAUA | 59.9 | 19.9 |  | 
11 | CCUAAGGACACAGGAUAUAGCGCGGUGGCUGGGCUCCAACGGCGAGCGACGCUAGAAGGGUGACCACAUGAGGAUCACCCAUGU | 517 | 122 |  | 
12 | CCUAAGGAGACAGGAUAUAGUGUGGUGGCCGGGCUCCCACGGCGAGCGGCACUAGAAGGGUCACUACAUGAGGAUCACCCAUGU | 30.3 | 15.6 |  | 
13 | CCUACAUAUUUUAAGUAUGAUUAACUAGAAGGUAGAUACAUGAGGAUCACCCAUGUUUAGAGAUCUAAGGAUAUAGUAUGUAGC | 13.3 | 9.45 |  | 
14 | CCUAUACAUGAGGAUCACCCAUGUCAGGAUAUGGACAGCUACGUCAUAGGACGUAGCACCAGAAGGGACUGGCA |  |  | 50.1 | 130
15 | CCUCAACAGUAGGAUAUCAUAUAACUAUUGUGAUGAGAAGGACUGACAUGAGGAUCACCCAUGUUAACGUGAUA |  |  | 18 | 24.9
16 | CCUCCGUAUGAGGAUAUCGUCCAGGAAACUGGACGAGAAGGCAUGACAUGAGGAUCACCCAUGUUAAAGUGAUG |  |  | 21.4 | 58.4
17 | CCUCGACAUGAGGAUCACCCAUGUCAGGAUAUUGUGUUUCGGGUUUUUUACCUUUAGGCAAGAAGGGAUGUGUG |  |  | 15.8 | 22.4
18 | CCUCGACAUGAGGAUCACCCAUGUCAGGAUAUUGUGUUUUGGGUUUUUUACCUUUUGGCAAGAAGGGAUGUGUG |  |  | 15.5 | 19.1
19 | CCUCGGAGUAAGGAUAUCAAUUUGUAGAUAGAUUGAGAAGGUACUACAUGAGGAUCACCCAUGUCCCGUCUCAA |  |  | 14.7 | 16.4
20 | CCUCUACAUGAGGAUCACCCAUGUCAGGAUAUCGUGUGUUUUUUUUCGGCCGCGCGUGCGAGAAGGGACGUCUU |  |  | 31.9 | 32
21 | CCUCUACAUGAGGAUCACCCAUGUGAGGAUAUCAAAGCCAGAGCGGAUCUCUGGUCCAUGAGAAGGUGCAUGGU |  |  | 20.4 | 89.6
22 | CCUCUGUAAGGAUAUACGGAGACCACUGGAAUCAGUGGAAAGUAGAAGGUACAUGAGGAUCACCCAUGUGAGAA |  |  | 86.6 | 151
23 | CCUGGUUGGUAAGGAUAUCCUACACUGUUCUGACCCGUGCAAGCUACAUGAGGAUCACCCAUGUGGGAGAAGGUGCGUCAACGC |  |  | 12.6 | 11.7
24 | CCUGUCGCAUGAGGAUAUGGUCAGCUUUGCUGACCAGAAGGCAUGUCAAUAGACAUGAGGAUCACCCAUGUAGUUAAGACAGGA | 615 | 46.7 |  | 
25 | CCUUUAAAGAUCCAAAAUUUCAACAUGAGGAUCACCCAUGUGCAGGAUAUCGUGCCAGUGAUGUACGAGAAGGGCAGACUCUGC |  |  | 119 | 149
26 | CGAAGUCCGUAGAAGGGUGACAUGAGGAUCACCCAUGUGCGAGCCGAGGGAGUCAGCGGCUCGCCACAGGAUAUACGGAUCACG | 17.1 | 61.8 |  | 
27 | CGACAAGUCGUAGGAUAUGGUGAUGUACAUGAGGAUCACCCAUGUCCGUCUUCUCUCACAAGAUGCCAGAAGGGCGACUUCCGG | 676 | 404 |  | 
28 | CGACACCAGACAGGAUAUGCUGGACUUUGUCCAGCAGAAGGGUCUAAACAUGAGGAUCACCCAUGUAUGGUGUCGAAAUUUAAU | 51.1 | 8.06 |  | 
